Like-named read-outs stand apart in the source and are kept apart here.

Assay [1] concerns the target T1, human SERT (Homo sapiens, UniProt P31645). The assay is classed as cell-based. Particulars: for change of rate of peak current recovery with intracellular Na+ concentration: 0 to 140 mM intracellular Na+; for change of rate of peak current recovery with intracellular Na+ concentration / increase of rate of peak current recovery from 0 M to 140 mM intracellular Na+: extracellular Na+ 140 mM; for peak current recovery rate (monoexponential fit): fixed intracellular Na+ 140 mM, K+-free, Fig. 1 G; for dependence of the recovery rates on extracellular Na+ concentration: intracellular Na+ 140 mM, extracellular Na+ 10-140 mM; for kslow of peak current recovery (biexponential fit): after 30 µM substrate, ±SEM. In short, it runs like this:
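GFP-tagged human SERT, tetracycline-inducible, in HEK293 cells seeded at low density 24 h before. Whole-cell voltage clamp with superfused pH 7.4 HEPES buffer. Na+ varied, osmolarity kept by NMDG chloride; intracellular Na+ 0–140 mM at 140 mM external. After 30 µM substrate, 10 µM 5-HT-evoked peak recovery fitted to mono- or biexponential rise; rates ±95% CI, kslow ±SEM; n = 4–7.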

The target in assay [2] is T1, human SERT. Description: [3H]MPP+ release. Type of assay: cell-based. The following applies: 3 µM releaser, 100 µM ouabain; for effect of monensin on efflux of [3H]MPP+: with vs without 10 µM monensin. In short, it runs like this:
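HEK293 cells with inducible GFP-tagged human SERT on poly-D-lysine coverslips (24 h) were preloaded with 0.1 µM [3H]MPP+ for 20 min at 37°C. Superfused with K+-free buffer containing 100 µM ouabain for 40 min, then 2-min fractions: three basal, four with 10 µM monensin or ethanol vehicle, five with 3 µM test compound, three with 1% SDS. Release given as percent [3H]MPP+ over time.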

T1 sequence (P31645 whole entry, the tested form may be a part): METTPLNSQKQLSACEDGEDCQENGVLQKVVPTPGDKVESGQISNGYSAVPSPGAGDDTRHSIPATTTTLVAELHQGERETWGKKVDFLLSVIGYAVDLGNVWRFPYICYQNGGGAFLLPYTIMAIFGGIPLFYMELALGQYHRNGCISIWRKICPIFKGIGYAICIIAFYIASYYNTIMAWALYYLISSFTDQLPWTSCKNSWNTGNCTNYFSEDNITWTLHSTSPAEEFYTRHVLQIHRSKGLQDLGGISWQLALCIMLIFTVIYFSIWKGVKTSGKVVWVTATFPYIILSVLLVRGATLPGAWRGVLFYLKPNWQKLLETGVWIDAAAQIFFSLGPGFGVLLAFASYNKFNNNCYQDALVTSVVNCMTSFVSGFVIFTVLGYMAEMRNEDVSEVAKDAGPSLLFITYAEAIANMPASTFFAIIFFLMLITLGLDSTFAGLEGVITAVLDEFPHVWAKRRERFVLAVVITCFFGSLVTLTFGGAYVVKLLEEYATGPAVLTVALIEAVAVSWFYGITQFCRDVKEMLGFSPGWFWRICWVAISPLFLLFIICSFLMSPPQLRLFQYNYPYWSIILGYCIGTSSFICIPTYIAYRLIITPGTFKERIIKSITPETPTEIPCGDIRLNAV

With `CC(N)Cc1ccc2ccccc2c1` (centres unmarked) [PAL-287], at human SERT [1], the “change of rate of peak current recovery with intracellular Na+ concentration” value (from here on “change of rate of peak current recovery”) is listed as “did not change with Na^+ concentration”.
Consider `NCCc1c[nH]c2ccc(O)cc12` [5-HT, 5-hydroxy-tryptamine], for which, on human SERT [1], the “increase of rate of peak current recovery from 0 M to 140 mM intracellular Na+” value is roughly 6.7 fold, the “peak current recovery rate (monoexponential fit)” value worked out at 4.012 ± 0.211 s⁻¹ and the “dependence of the recovery rates on extracellular Na+ concentration” value is on record as “did not detect any dependence”.
With `CCN[C@@H](C)Cc1ccc2ccccc2c1` [PAL-1045], on human SERT [1], the “change of rate of peak current recovery” value is “decreased fourfold” and the “peak current recovery rate (monoexponential fit)” value was 0.025 ± 0.001 s⁻¹. For the same molecule, the “dissociation rate from SERT” value on human SERT [1] (slow dissociation from the outward-facing conformation, high Na+) was roughly 0.025 s⁻¹. The “effect of monensin on efflux of [3H]MPP+” value on human SERT [2] is “comparable in the absence and presence of monensin”.
`CC(N)Cc1ccc(Cl)cc1` (centres unmarked) [p-chloroamphetamine, para-chloroamphetamine]: the “kslow of peak current recovery (biexponential fit)” value at human SERT [1] (10 mM Na+e, 140 mM intracellular Na+) stood at 0.35 ± 0.23 s⁻¹; on human SERT [1] (70 mM Na+e, 140 mM intracellular Na+), 0.10 ± 0.12 s⁻¹; on human SERT [1] (70 mM Na+i, 140 mM extracellular Na+), 0.50 ± 0.11 s⁻¹; at human SERT [1] (140 mM Na+e, 140 mM intracellular Na+) it was 0.49 ± 0.15 s⁻¹. Also, the “increase of rate of peak current recovery from 0 M to 140 mM intracellular Na+” value at human SERT [1] was roughly 10 fold. Also, the “dependence of the recovery rates on extracellular Na+ concentration” value at human SERT [1] is recorded as “did not detect any dependence”. For the same molecule, the “release of [3H]MPP+” value on human SERT [2] (no monensin) was “substantially larger release of [^3H]MPP^+ than PAL-1045”. For the same molecule, the “effect of monensin on efflux of [3H]MPP+” value on human SERT [2] is listed as “significantly larger efflux”.
For the molecule `CNC(C)Cc1ccc2ccccc2c1` (centres unmarked) [PAL-1046], on human SERT [1], the “change of rate of peak current recovery” value was “did not change with Na^+ concentration”.

(Values after publication PMC5839721 (The Journal of General Physiology, 2018).)
